# Bioassay records as filed in PubChem BioAssay.
# CYP2C19 activ: increases human CYP2C19 enzyme activity; recombinant CYP2C19, luciferin-H EGE luminescence; hits give high values; 0 = fully inhibited enzyme, 1 = untreated enzyme; AID 1025; 96,000 tested, under 10 active; activation factor at 5 µM;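 active = activation factor of at least 2 at 5 µM in the primary screen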;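 note: 0 = wells with 2.5 mM tranylcypromine and 1 = vehicle-only wells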
# Target sequence (P33261 whole entry, looked up): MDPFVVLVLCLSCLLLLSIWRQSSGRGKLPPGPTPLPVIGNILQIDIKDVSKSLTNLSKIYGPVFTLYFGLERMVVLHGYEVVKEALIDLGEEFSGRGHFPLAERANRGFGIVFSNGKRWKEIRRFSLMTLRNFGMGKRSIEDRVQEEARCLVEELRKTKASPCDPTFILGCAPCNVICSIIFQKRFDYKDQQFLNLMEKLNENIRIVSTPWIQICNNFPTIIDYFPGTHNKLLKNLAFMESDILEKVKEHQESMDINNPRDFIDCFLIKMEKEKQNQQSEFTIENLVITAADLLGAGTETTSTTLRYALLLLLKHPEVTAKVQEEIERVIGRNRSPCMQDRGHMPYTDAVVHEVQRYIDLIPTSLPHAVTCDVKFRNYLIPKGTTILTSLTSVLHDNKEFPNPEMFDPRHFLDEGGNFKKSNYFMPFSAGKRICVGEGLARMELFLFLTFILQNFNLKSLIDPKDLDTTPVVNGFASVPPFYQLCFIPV
# E coli WT exp: growth inhibitors of E. coli BW25113 wild type. growth inhibition, % at 100 µM. AID 710. 0.15% of 98,000 active. OD600 absorbance;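 active = growth inhibition above about 50% at one test dose, limit read from the data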;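 note: growth measured after 20 h incubation at 37 °C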
# CYP2C19 inh: human CYP2C19 inhibition; P33261; CYP2C19 Supersomes, luciferin-H EGE luminescence, 30 min; inhibition, % at 5 µM; 21% of 96,000 active; AID 778;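 active = CYP2C19 inhibition above a set limit at 5 µM in the primary screen, cut at about 50% in these data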;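 note: plate controls were negative control wells for no effect and 2.5 mM tranylcypromine positive control for full effect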
# Ecoli tolC: growth inhibitors of E. coli BW25113 tolC mutant | 2.2% of 65,000 active | OD615 | growth inhibition, % at 10 µM (by protocol) | AID 573;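 active = growth inhibition at or above a cutoff equal to the mean over every tested compound plus 3 SD, cut at about 60% in these data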;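 note: growth measured after 20 h incubation at 37 °C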
#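 Material: E. coli BW25113 ΔtolC::kan, tolC deletion mutant strain. Measure: percent growth inhibition. Schedule: 37 °C, 20 h exposure. Doses: single-point testing at 10 µM. Signal: A615 absorbance measurement. Buffer or medium: kanamycin-containing LB broth (50 µg/mL).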
# CYP2C9 inh: inhibitors of human CYP2C9; 20% of 96,000 active; CYP2C9 Supersomes, luciferin-H conversion, luminescence; P11712; AID 777; inhibition, % at 5 µM;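 active = blocking of liver enzyme CYP2C9 beyond about 50% at 5 µM, limit read from the data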
# CYP2C9 act: CYP2C9 (human) activation; P11712; recombinant CYP2C9, luciferin-H conversion, luminescence; hits give high values; factor 1 = untreated enzyme, 0 = blocked; activation factor at 5 µM; 1.4% of 96,000 active;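 active = activation factor of 2 or more for CYP2C9 at a 5 µM dose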;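 note: 0 = sulfaphenazole-blocked wells and 1 = vehicle-only wells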
# An asterisk follows results filed as active; / = no result shown. Compounds with a hit are over-represented: about 29% of the library has one in this group of screens.
SMILES,CYP2C19 activ,E coli WT exp,CYP2C19 inh,Ecoli tolC,CYP2C9 inh,CYP2C9 act
COc1cccc(CNC(=O)c2ccc3nc[nH]c3c2)c1,0.6,-2,38,-17,-8,1.1
COC(=O)CC(=O)CSc1nc2c(cc1C#N)CCCCC2,0.4,-6,62*,1,76*,0.2
CC(C)OC(=O)C(NC(=O)c1ccccc1)=C1CCCCC1,0.9,-1,14,-14,34,0.7
O=S(=O)(Cc1ccc(Cl)cc1)N1CCCC1,0.1,8,93*,-4,7,0.9
O=C1OC(Nc2ccc(Br)cn2)c2ccccc21 (stereo not given),1,5,1,-3,6,0.9
CS(=O)(=O)N(CC(=O)NCc1ccc2c(c1)OCO2)c1ccc(Cl)cc1,0.6,4,41,-7,12,0.9
Cn1cc(C(=O)c2ccccc2)cc1-c1nc2ccccc2n1C,0.2,8,83*,32,73*,0.3
CC1(C)C(c2cccs2)=[N+]([O-])C2(CCCCC/C2=N\NC(N)=O)N1O (stereo not given),1.1,-1,-13,/,-14,1.1
O=C(CN1CCCCC1)Nc1cccc([N+](=O)[O-])c1,1,6,-3,/,-4,1
Cc1ccc(S(=O)(=O)N2CCN(C(=O)Cc3ccccc3)CC2)cc1,0.4,5,64*,/,33,0.7
CN1C(=O)CC(N2CCC(c3nc4ccccc4[nH]3)CC2)C1=O (stereo not given),1,-5,-3,-11,-1,1
CC(=O)c1cccc(OCCN2C(=O)NC(C)(C)C2=O)c1,0.7,4,34,-11,50*,0.5
CSC(=NS(=O)(=O)c1ccc(C)cc1)SC,0.8,-5,21,-12,-106,2.1*
CCCn1c(N2CCN(Cc3cccc(C)c3)CC2)nc2c1c(=O)[nH]c(=O)n2C,0.1,5,90*,-2,-3,1
Cc1csc(Sc2ccc([N+](=O)[O-])cc2C(=O)OCC(=O)NC(=O)NC(C)(C)C)n1,0.8,-4,19,/,72*,0.3
Cc1ccc(COn2c(-c3ccc(Cl)cc3Cl)nc3ncccc32)cc1,0.2,-9,83*,/,34,0.7
CC1S/C(=C(\C#N)C(N)=O)N(c2ccc(F)cc2)C1=O (stereo not given),1.1,2,-11,-20,6,0.9
COc1ccccc1CNS(=O)(=O)c1c(C)noc1C,0.6,7,43,-8,23,0.8
CC1(C)Cc2[nH]c(=S)c(C#N)cc2CO1,1,1,5,-19,12,0.9
Cc1ccc2[nH]cc(C(=O)CN3CCN(c4ccccn4)CC3)c2c1,0.1,5,87*,4,84*,0.2
Cc1ccc(S(=O)(=O)C(CCC(=O)N2CCOCC2)S(=O)(=O)c2ccc(C)cc2)cc1,0.9,-4,13,5,20,0.8
COc1ccc(OC)c(NC(=O)C2CCCN(S(=O)(=O)c3cccc4nsnc34)C2)c1 (stereo not given),0.3,1,67*,-11,34,0.7
CCOC(=O)C1=C(NC(=S)NC(=O)c2ccccc2)c2ccccc2CC1C(C)C (stereo not given),0.6,-7,41,/,77*,0.2
CCOC(=O)N1CCN(C(=O)c2ccc3c(=O)n4c(nc3c2)CCCCC4)CC1,0.8,5,19,-3,8,0.9
CC(C(=O)N1c2ccc(F)cc2CCC1C)N1C(=O)c2ccccc2C1=O (stereo not given),0.3,2,69*,9,45,0.5
SMILES,CYP2C19 activ,E coli WT exp,CYP2C19 inh,Ecoli tolC,CYP2C9 inh,CYP2C9 act
CN1C(=O)/C(=C/c2ccccc2OCc2cccc(F)c2)NC1=S,1,-12,-2,/,65*,0.3
COc1cc(C(=O)OCC(=O)NC2CCCC2)cc(NC(=O)c2ccco2)c1OC,0.2,-2,78*,-1,73*,0.3
COC(=O)c1sc2ncccc2c1OCc1cccc(Cl)c1,1,-10,-2,/,2,1
CCOC(=O)/C(=C\Nc1ccccc1C(F)(F)F)Sc1ncc(C(F)(F)F)cc1Cl,0.4,-3,59*,/,82*,0.2
O=c1[nH]nc(Cc2ccc3ccccc3n2)c2ccccc12,0.9,4,8,/,14,0.9
C/C(=N/NC(=O)c1ccc2c(c1)OCO2)c1cccc(NC(=O)C(C)(C)C)c1,1,-6,4,/,38,0.6
CCC(=O)c1ccc(OCC(O)CN2CCN(S(=O)(=O)N3CCCCC3)CC2)cc1 (stereo not given),0.5,-1,52*,11,72*,0.3
